Measured values from ChEMBL document CHEMBL1131165, “Inhibitors of acyl-CoA:cholesterol O-acyltransferase. 3. Discovery of a novel series of N-alkyl-N-[(fluorophenoxy)benzyl]-N'-arylureas with weak toxicological effects on adrenal glands” (J Med Chem, 1998).
Active and inactive are the calls of the source. No cut-off for these calls is given here.

Tests used:
[1] = system: Rattus norvegicus; assay: Percent reduction in cholesterol levels in rats at >0.1 mg/kg; inactive; type: functional, organism-based
In short: (§1)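 In cholesterol-fed rats, compound was given orally either as a dietary admixture or by gavage in PEG400. Read-out is the percent reduction of plasma total cholesterol versus control at the dose indicated. Significance was assessed by unpaired, two-tailed Student's t-test.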

[2] = molecular target: T1, O-acyltransferase (Oryctolagus cuniculus, UniProt G1SFD9); assay: In vitro inhibition of acyl coenzyme A:cholesterol acyltransferase (ACAT) from rabbit intestinal microsomes
T1 sequence (G1SFD9 1-524): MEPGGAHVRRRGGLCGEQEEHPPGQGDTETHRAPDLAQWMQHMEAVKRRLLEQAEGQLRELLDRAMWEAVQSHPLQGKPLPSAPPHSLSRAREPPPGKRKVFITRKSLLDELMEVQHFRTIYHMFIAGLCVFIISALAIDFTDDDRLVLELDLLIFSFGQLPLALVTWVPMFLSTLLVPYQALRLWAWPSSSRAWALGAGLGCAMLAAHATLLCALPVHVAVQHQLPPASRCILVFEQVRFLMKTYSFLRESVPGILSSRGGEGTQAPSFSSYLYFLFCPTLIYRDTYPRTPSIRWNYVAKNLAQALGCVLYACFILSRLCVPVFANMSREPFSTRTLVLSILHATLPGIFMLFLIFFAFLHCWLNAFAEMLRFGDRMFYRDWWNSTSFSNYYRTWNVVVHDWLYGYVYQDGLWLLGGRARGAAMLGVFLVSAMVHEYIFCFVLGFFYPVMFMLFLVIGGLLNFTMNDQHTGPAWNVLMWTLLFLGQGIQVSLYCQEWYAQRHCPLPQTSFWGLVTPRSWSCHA
In short: (§2)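 Enzyme source is microsomes from rabbit intestine. Read-out is the concentration giving 50% inhibition of ACAT activity (IC50, nM). Some IC50 values were estimated relative to the IC50 of a reference inhibitor tested on the same enzyme batch.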

[3] = In vitro inhibitory activity against acetylated LDL-induced accumulation of cholesteryl esters in mouse peritoneal macrophages; type: functional
In short: (§3)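 Mouse peritoneal macrophages were exposed to acetylated LDL, which induces accumulation of cholesteryl esters. Read-out is the IC50 (nM) for inhibiting that accumulation. Values given in parentheses are percent inhibition at the concentration indicated.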

[4] = system: Rattus norvegicus; assay: In vivo hypocholesterolemic activity in cholesterol-fed rats by oral administration in a cholesterol enriched diet; type: functional
In short: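 Rats were fed a cholesterol-enriched diet, and compound was given orally as an admixture in that diet. Read-out is plasma total cholesterol against control, expressed as ED50 (the dose reducing it by 50%) or as percent reduction at the stated dose. Significance was tested by unpaired, two-tailed Student's t-test.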

[5] = system: Rattus norvegicus; assay: Percent reduction in cholesterol levels in rats at <0.01 mg/kg; type: functional; in short: as §1
[6] = In vitro inhibitory activity against acetylated LDL-induced accumulation of cholesteryl esters in mouse peritoneal macrophages at <10 nM concentration; type: functional; in short: as §3
[7] = system: Rattus norvegicus; assay: In vivo hypocholesterolemic activity in cholesterol-fed rats by oral administration by gavage in PEG400 as a vehicle; type: functional
In short: (§4)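 Cholesterol-fed rats were dosed orally by gavage with PEG400 as vehicle. Plasma total cholesterol was compared with control and reported as ED50 (the dose reducing it by 50%) or as percent reduction at the dose given. Significance was tested by unpaired two-tailed Student's t-test.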

[8] = system: Rattus norvegicus; assay: Percent reduction in cholesterol levels in rats at <0.1 mg/kg; type: functional; in short: as §1
[9] = system: Rattus norvegicus; assay: Percent reduction in cholesterol levels in rats at >1 mg/kg; type: functional; in short: as §1
[10] = system: Rattus norvegicus; assay: Percent reduction in cholesterol levels in rats at >0.1 mg/kg; type: functional; in short: as §1
[11] = Adrenal toxicity in rabbits at 5 mg/kg i.v., expressed as drug-induced necrosis; + indicates necrosis observed; type: organism-based, Oryctolagus cuniculus; design: dose 5 mg/kg, route intravenous; conditions: rabbit, in vivo, iv
In short: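 Rabbits (n = 2) given a single 5 mg/kg iv dose as a solution in PEG400. Adrenal glands were examined for drug-induced necrosis of zona fasciculata cortical cells at 24 h after dosing. Each result is scored against controls as observed (+) or not observed (-).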

[12] = molecular target: T1, O-acyltransferase; assay: In vitro inhibitory activity against Acyl coenzyme A:cholesterol acyltransferase from rabbit intestinal microsomes; type: functional; in short: as §2
[13] = system: Rattus norvegicus; assay: Percent reduction in cholesterol levels in rats at <1 mg/kg; type: functional; in short: as §1
[14] = system: Rattus norvegicus; assay: In vivo hypocholesterolemic activity in cholesterol-fed rats by oral administration of compound by gavage in PEG400 as a vehicle; inactive at >1; type: functional, organism-based; in short: as §4
[15] = system: Rattus norvegicus; assay: Percent reduction in cholesterol levels in rats at 0.032 mg/kg; type: functional; in short: as §1
[16] = system: Rattus norvegicus; assay: Percent reduction in cholesterol levels in rats at <0.1 mg/kg; inactive; type: functional, organism-based; conditions: in the assay text read “>0.1 mg/kg” for “<0.1 mg/kg”; in short: as §1
[17] = system: Rattus norvegicus; assay: Percent reduction in cholesterol levels in rats at 0.01 mg/kg; type: functional; in short: as §1

IC50 [2] [nM] | IC50 [3] [nM] | SMILES | ED50 [4] [mg/kg] | ED50 [7] [mg/kg] | also measured
19 | 260 | CSc1cc(C)nc(SC)c1NC(=O)N(Cc1ccc(Oc2ccc(F)cc2)cc1)[C@@H](C)c1ccccc1 | > 0.1 |  | Reduction [1]: inactive
9.1 | < 10 | CSc1cc(C)nc(SC)c1NC(=O)N(Cc1ccccc1)Cc1ccc(Oc2ccc(F)cc2)cc1 | < 0.01 |  | Reduction [5]: 58%; Inhibition [6]: 77%
28 | 40 | CSc1cc(C)nc(SC)c1NC(=O)N(CCCc1ccccc1)Cc1ccc(Oc2ccc(F)cc2)cc1 | 0.025 |  | 
10 | 14 | CSc1cc(C)nc(SC)c1NC(=O)N(Cc1ccccc1)Cc1ccc(Oc2ccc(Br)cc2)cc1 | 0.011 | < 0.1 | Reduction [8]: 54%
19 | 110 | CSc1cc(C)nc(SC)c1NC(=O)N(Cc1ccc(Oc2ccc(F)cc2)cc1)[C@H](C)c1ccccc1 | 0.095 | 4.6 | 
 | 21 | CSc1cc(C)nc(SC)c1NC(=O)N(Cc1ccc(Oc2ccc(F)cc2)cc1)Cc1c(C)cccc1C |  |  | IC50 [12]: 26 nM
29 |  | COc1ccc(CN(Cc2ccc(Oc3ccc(F)cc3)cc2)C(=O)Nc2c(SC)cc(C)nc2SC)cc1 | > 0.1 |  | Reduction [10]: 24%
24 | 52 | CSc1cc(C)nc(SC)c1NC(=O)N(Cc1ccc(Oc2ccc(F)cc2)cc1)C(C)(C)c1ccccc1 |  |  | ED50 [14]: inactive
16 | 6.1 | CSc1cc(C)nc(SC)c1NC(=O)N(CCc1ccccc1)Cc1ccc(Oc2ccc(F)cc2)cc1 | 0.016 | 2.7 | 
 | 350 | CSc1cc(C)nc(SC)c1NC(=O)N(Cc1ccccc1)Cc1cccc(-c2cc[nH]n2)c1 |  |  | 
24 |  | CCOCCN(Cc1ccc(Oc2ccc(F)cc2)cc1)C(=O)Nc1c(SC)cc(C)nc1SC | > 0.1 |  | Reduction [10]: 26%
28 | < 10 | CSc1cc(C)nc(SC)c1NC(=O)N(Cc1ccc(Oc2ccc(Br)cc2)cc1)C1CCCCCC1 | 0.02 |  | Inhibition [6]: 75%
23 | < 10 | CSc1cc(C)nc(SC)c1NC(=O)N(Cc1ccc(Oc2ccc(F)cc2)cc1)C1CCCCC1 | < 0.01 |  | Reduction [17]: 63%; Inhibition [6]: 61%

The next lines start with the molecule.

SMILES | IC50 [2] [nM] | IC50 [3] [nM] | ED50 [4] [mg/kg] | ED50 [7] [mg/kg] | also measured
Cc1cc(S(C)(=O)=O)c(NC(=O)N(Cc2ccc(Oc3ccc(F)cc3)cc2)C2CCCCCC2)c(Cl)n1 | 30 | 350 | > 0.1 | > 1 | Reduction [9]: 34%; Reduction [10]: 46%
CSc1cc(C)nc(SC)c1NC(=O)N(Cc1ccc(Oc2ccc(F)cc2)cc1)C1CCCCCC1 |  | 48 | 0.034 | 0.11 | Toxicity [11]: necrosis observed
CSc1nc(C)nc(SC)c1NC(=O)N(Cc1ccc(Oc2ccc(F)cc2)cc1)C1CCCCCC1 | 56 | 20 | 0.069 | 0.45 | Toxicity [11]: necrosis observed
CSc1nc(C)cc(Cl)c1NC(=O)N(Cc1ccc(Oc2ccc(F)cc2)cc1)C1CCCCCC1 | 12 | 350 | < 0.1 | > 1 | Reduction [9]: 48%; Reduction [8]: 77%
Cc1cc(C)c(NC(=O)N(Cc2ccc(Oc3ccc(F)cc3)cc2)C2CCCCCC2)c(C)c1 | 25 | 80 | 0.045 | 5.3 | 
CSc1cc(C)nc(C)c1NC(=O)N(Cc1ccc(Oc2ccc(F)cc2)cc1)C1CCCCCC1 | 90 | 35 |  | < 1 | Reduction [13]: 72%
Cc1cc(S(C)(=O)=O)c(NC(=O)N(Cc2ccc(Oc3ccc(F)cc3)cc2)C2CCCCCC2)c(S(C)(=O)=O)n1 | 45 | 215 | 0.068 | 0.63 | 
COc1cc(C)nc(OC)c1NC(=O)N(Cc1ccc(Oc2ccc(F)cc2)cc1)C1CCCCCC1 | 33 | 350 | 0.032 | 4.5 | 
COc1nc(C)ccc1NC(=O)N(Cc1ccc(Oc2ccc(F)cc2)cc1)C1CCCCCC1 | 39 |  | > 0.1 |  | Reduction [1]: inactive
Cc1cc(C)c(NC(=O)N(Cc2ccc(Oc3ccc(F)cc3)cc2)C2CCCCCC2)c(C)n1 | 62 | 240 | 0.044 | 0.77 | 
O=C(Nc1c(F)cc(F)cc1F)N(Cc1ccccc1)Cc1cccc(-c2cc[nH]n2)c1 |  | 7400 |  |  | 
CSc1cc(C)nc(Cl)c1NC(=O)N(Cc1ccc(Oc2ccc(F)cc2)cc1)C1CCCCCC1 | 46 | 47 | 0.022 | 0.17 | Toxicity [11]: necrosis observed
Cc1ccc(NC(=O)N(Cc2ccc(Oc3ccc(F)cc3)cc2)C2CCCCCC2)c(Cl)n1 | 19 |  | > 0.1 |  | 
COc1nc(C)cc(SC)c1NC(=O)N(Cc1ccc(Oc2ccc(F)cc2)cc1)C1CCCCCC1 | 29 | 13 | < 0.032 | 1.4 | Reduction [15]: 62%
CSc1cc(C)nc(SC)c1NC(=O)N(Cc1cccc(Oc2ccc(F)cc2)c1)C1CCCCCC1 | 73 | 2.9 | < 0.1 |  | 
CSc1cc(C)nc(SC)c1NC(=O)N(Cc1ccc(Oc2ccc(F)cc2)cc1)C1CCOCC1 | 46 |  | < 0.1 |  | Reduction [8]: 58%
Cc1cc(Cl)c(NC(=O)N(Cc2ccc(Oc3ccc(F)cc3)cc2)C2CCCCCC2)c(Cl)n1 | 14 |  | > 0.1 |  | Reduction [10]: 38%
CSc1cc(C)nc(S(C)(=O)=O)c1NC(=O)N(Cc1ccc(Oc2ccc(F)cc2)cc1)C1CCCCCC1 | 78 | 15 | > 0.1 |  | Reduction [16]: inactive
